Data set [1] can be described thus: in vitro. The following applies: human.
Data set [2] can be described thus: in vitro. The note with it: rat.
Data set [3] can be described thus: Half life in monkey at 1.1 mg/kg, iv. In kind it is ADME, organism-based, Macaca mulatta. Details: dose 1.1 mg/kg, route intravenous. The following applies: rhesus monkey, in vivo. In a few lines: (§1)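 Monkey PK study using the benzoate salt, dosed at 1.1 mg/kg iv or 10 mg/kg orally. Plasma drug concentrations and plasma DPP-4 inhibition were measured. Parameters derived were iv and oral half-lives, oral AUC, CL, Vdss and F (%).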

Data set [4] can be described thus: Half life in monkey at 10 mg/kg, po. In kind it is ADME, organism-based, Macaca mulatta. More on the design: dose 10 mg/kg, route oral. The note with it: rhesus monkey, in vivo. The method in brief: as §1
Data set [5] can be described thus: AUC in monkey at 10 mg/kg, po. More on the design: dose 10 mg/kg, route oral. The following applies: rhesus monkey, plasma. It counts as ADME, organism-based, Macaca mulatta. The method in brief: as §1
Data set [6] is described as follows: Clearance in monkey at 1.1 mg/kg, iv and 10 mg/kg, po. The note with it: rhesus monkey, in vivo. In kind it is ADME, organism-based, Macaca mulatta. The method in brief: as §1
A short description of data set [7]: Volume of distribution at steady state in monkey at 1.1 mg/kg, iv and 10 mg/kg, po. In kind it is ADME, organism-based, Macaca mulatta. The note with it: rhesus monkey, in vivo, read-out: Vdss. The method in brief:
as §1

Data set [8] is described as follows: Bioavailability in monkey at 1.1 mg/kg, iv and 10 mg/kg, po. The following applies: rhesus monkey, in vivo. It counts as ADME, organism-based, Macaca mulatta. The method in brief:
as §1

For data set [9], the species on record is Rattus norvegicus. Nature of the data set: Improvement in glucose tolerance in Wistar fatty rat. In kind it is functional, organism-based. The method in brief: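 Glucose tolerance test in female Wistar fatty rats given the benzoate salt, with doses normalized to free base. Read-outs after an oral glucose load were plasma glucose, the baseline (0 min)-adjusted glucose AUC0–60min, and plasma immunoreactive insulin, including the level at 10 min. Data are mean and SD (n = 6), compared with control by one-tailed Williams'/Shirley-Williams' tests.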

For data set [10], the species on record is Rattus norvegicus. Nature of the data set: Increase in plasma insulin level in Wistar fatty rat. In kind it is functional, organism-based. In a few lines: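 Female Wistar fatty rats given a benzoate salt, with doses expressed as free base, then an oral glucose load. Plasma immunoreactive insulin read 10 min after the glucose load. Mean and SD, n = 6. Compared with control by one-tailed Williams' or Shirley-Williams' test, p ≤ 0.025.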

The species named for another data set is Mus musculus. Nature of the data set: Reduction in glucose excursion in mouse after oral glucose tolerance test. It counts as functional, organism-based.
A short description of data set [11]: Half life in rat at 1 mg/kg, iv. Details: dose 1 mg/kg, route intravenous. In kind it is ADME, organism-based. The note with it: in vivo. The method in brief: (§2)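 Rat PK study using the TFA salt. A single iv dose (1 mg/kg) and a separate oral dose (10 mg/kg) were given. Half-life was derived for each route, and CL and Vdss for the iv route. F (%) was calculated from the oral and iv exposure.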

Data set [12] is described as follows: Half life in rat at 10 mg/kg, po. It counts as ADME, organism-based. More on the design: dose 10 mg/kg, route oral. The following applies: in vivo. The method in brief:
as §2

Data set [13] in a line: AUC in rat at 10 mg/kg, po. The following applies: plasma. In kind it is ADME, organism-based. More on the design: dose 10 mg/kg, route oral. In a few lines: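 Rat pharmacokinetics with the test article given as the TFA salt: 1 mg/kg iv and 10 mg/kg oral. Oral AUC comes from plasma concentrations after oral dosing. Half-lives, clearance, Vdss and oral bioavailability are derived from the same iv/oral pair.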

Data set [14] is described as follows: Clearance in rat at 1 mg/kg, iv and 10 mg/kg, po. It counts as ADME, organism-based. The following applies: in vivo. In a few lines: as §2
Data set [15] in a line: Volume of distribution at steady state in rat at 1 mg/kg, iv and 10 mg/kg, po. In kind it is ADME, organism-based. The following applies: in vivo, read-out: Vdss. The method in brief: as §2
Data set [16] can be described thus: Half life in dog at 1 mg/kg, iv. It counts as ADME, organism-based, Canis lupus familiaris. Details: dose 1 mg/kg, route intravenous. The following applies: in vivo. The method in brief:
(§3)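 Dog PK study using the HCl salt, dosed at 1 mg/kg iv or 3 mg/kg orally. Plasma drug levels were followed, and plasma DPP-4 activity was tracked alongside them.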

Data set [17] can be described thus: Half life in dog at 3 mg/kg, po. It counts as ADME, organism-based, Canis lupus familiaris. More on the design: dose 3 mg/kg, route oral. The note with it: in vivo. The method in brief:
as §3

The nature of data set [18]: AUC in dog at 3 mg/kg, po. The following applies: plasma. In kind it is ADME, organism-based, Canis lupus familiaris. Details: dose 3 mg/kg, route oral. In a few lines: as §3
The nature of data set [19]: Clearance in dog at 1 mg/kg, iv and 3 mg/kg, po. It counts as ADME, organism-based, Canis lupus familiaris. The following applies: in vivo. The method in brief:
as §3

Data set [20] is described as follows: Volume of distribution at steady state in dog at 1 mg/kg, iv and 3 mg/kg, po. In kind it is ADME, organism-based, Canis lupus familiaris. The note with it: in vivo, read-out: Vdss. The method in brief:
as §3

A short description of data set [21]: Bioavailability in dog at 1 mg/kg, iv and 3 mg/kg, po. In kind it is ADME, organism-based, Canis lupus familiaris. The following applies: in vivo. In a few lines:
as §3

Calls of active or inactive are those of the source. The calls are words filed in the database; no cut-off is given here.

Turning to `N#Cc1ccccc1Cn1c(N2CCCC(N)C2)nc2c(Cl)cccc2c1=O` (configuration not stated), the half-life at 1 µM in the data set “in vitro [1]” (liver microsomes) was 80 min; in the data set “in vitro [2]” (liver microsomes), 3.7 min.

With `COc1cc2nc(N3CCC[C@@H](N)C3)n(Cc3ccccc3C#N)c(=O)c2cc1OC`, the half-life at 1 µM in “in vitro [1]” (liver microsomes) worked out at 146 min; in “in vitro [2]” (liver microsomes) it was 107 min.

In the case of `N#Cc1ccccc1Cn1c(N2CCC[C@@H](N)C2)nc2ccc(Br)cc2c1=O`, the half-life at 1 µM is 113 min in “in vitro [1]” (liver microsomes) and 34 min in “in vitro [2]” (liver microsomes).

As for `Cn1c(=O)cc(N2CCC[C@@H](N)C2)n(Cc2ccccc2C#N)c1=O.O=C(O)c1ccccc1` [ALOGLIPTIN BENZOATE], the half-life in data set [3] was 344 min; in data set [4] it was 340 min. In addition, the AUC in data set [5] worked out at 16600 ng·h/mL. In addition, the clearance in data set [6] was 8.81 mL/min/kg. For the same molecule, the Vd in [7] came out at 2.6 L/kg. The molecule also displayed a bioavailability in data set [8] of 87%.

As to `N#Cc1ccccc1Cn1c(N2CCC[C@@H](N)C2)nc2cc(N3CCOCC3)c(F)cc2c1=O`, the half-life at 1 µM in “in vitro [1]” (liver microsomes) stood at 33 min; in “in vitro [2]” (liver microsomes) it was 6.1 min.

Regarding `N#Cc1ccccc1Cn1c(N2CCC[C@@H](N)C2)nc2cccc(F)c2c1=O`, the half-life at 1 µM in “in vitro [1]” (microsomes) stood at 125 min; in the data set “in vitro [2]” (microsomes), 1.8 min.

On to `COc1cc2c(=O)n(Cc3ccccc3C#N)c(N3CCC[C@@H](N)C3)nc2cc1F`, for which the results for the half-life at 1 µM in “in vitro [1]” (liver microsomes) and in “in vitro [2]” (liver microsomes) were 136 min and 35 min, respectively.

As for `N#Cc1ccccc1Cn1c(N2CCC[C@@H](N)C2)nc2ccc(Cl)cc2c1=O`, the figures for the half-life at 1 µM in the data set “in vitro [1]” (liver microsomes) and in “in vitro [2]” (liver microsomes) were greater than 200 min and 40 min, respectively.

Turning to `N#Cc1ccccc1Cn1c(N2CCC[C@@H](N)C2)nc2ccc(F)cc2c1=O` [listing 1 of 2 here], the half-life at 1 µM in the data set “in vitro [1]” (liver microsomes) is greater than 200 min; in “in vitro [2]” (liver microsomes), 31 min.

In the case of `Cn1c(=O)cc(N2CCC[C@@H](N)C2)n(Cc2ccccc2C#N)c1=O`, the Activity result in the data set filed under Rattus norvegicus [9] is “Dose-dependent effect”. Also, the outcome in the data set listed under Rattus norvegicus [10] was Active.

Consider `COc1ccc2nc(N3CCC[C@@H](N)C3)n(Cc3ccccc3C#N)c(=O)c2c1`, for which the half-life at 1 µM in “in vitro [1]” (liver microsomes) came out at 82 min; in “in vitro [2]” (liver microsomes), 10 min.

Regarding `N#Cc1ccccc1Cn1c(N2CCC[C@@H](N)C2)nc2ccc(F)cc2c1=O` [listing 2 of 2 here], the result in the data set listed under Mus musculus was Active.

Consider `N#Cc1ccccc1Cn1c(N2CCC[C@@H](N)C2)nc2ccc(F)cc2c1=O.O=C(O)C(F)(F)F`, for which the half-life is 156 min in data set [11] and 146 min in data set [12]. This molecule had an AUC in data set [13] of 7560 ng·h/mL. The molecule further registered a clearance in [14] of 20.6 mL/min/kg. Also, in data set [15], the Vd was 2.87 L/kg.

Regarding `Cl.Cn1c(=O)cc(N2CCC[C@@H](N)C2)n(Cc2ccccc2C#N)c1=O`, the half-life was 176 min in data set [16] and 182 min in data set [17]. In [18], the AUC came out at 1610 ng·h/mL. The molecule also returned a clearance in data set [19] of 23 mL/min/kg. Also, the Vd in data set [20] turned out to be 3.51 L/kg. The bioavailability in [21] is 68%.

As for `N#Cc1ccccc1Cn1c(N2CCC[C@@H](N)C2)nc2c(Cl)cc(Cl)cc2c1=O`, the half-life at 1 µM is 64 min in the data set “in vitro [1]” (microsomes) and 17 min in “in vitro [2]” (microsomes).

In the case of `N#Cc1ccccc1Cn1c(N2CCC[C@@H](N)C2)nc2ccccc2c1=O`, the half-life at 1 µM in “in vitro [1]” (microsomes) was greater than 200 min; in “in vitro [2]” (microsomes) it was 2.5 min.
